Shown are actives, neighbours in structure and some others; about 3.1% of the full set was active somewhere.
OX1R antag-1 – antagonists of human orexin 1 receptor (OX1R); OX1R-expressing cells, FRET antagonist read-out; inhibition, % at 6.6 µM; 1.8% of 330,000 active; in the data active = inhibition mostly above about 38%, no sharp cut-off; inactive = mostly below about 40%
Target sequence (O43613 whole entry, looked up): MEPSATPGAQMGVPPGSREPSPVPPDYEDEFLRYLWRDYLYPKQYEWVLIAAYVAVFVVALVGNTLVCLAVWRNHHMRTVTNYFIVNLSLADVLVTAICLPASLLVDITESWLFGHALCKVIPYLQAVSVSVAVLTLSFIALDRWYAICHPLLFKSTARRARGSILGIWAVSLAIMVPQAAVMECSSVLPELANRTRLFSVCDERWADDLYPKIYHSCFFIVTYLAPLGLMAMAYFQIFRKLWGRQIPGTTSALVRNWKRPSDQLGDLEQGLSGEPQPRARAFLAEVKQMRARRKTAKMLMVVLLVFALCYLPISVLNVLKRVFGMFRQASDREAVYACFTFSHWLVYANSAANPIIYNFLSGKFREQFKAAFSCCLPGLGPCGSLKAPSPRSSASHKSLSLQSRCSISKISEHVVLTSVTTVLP
GPR7 antagonist – human neuropeptides B/W receptor 1 antagonism. GPR7-expressing cells, fluorescence antagonist assay. P48145. AID 1861. inhibition, % at 4.4 µM. 1.1% of 290,000 active; in the data active = inhibition above about 16%, passing the limit was not always enough;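 also: cells stimulated with the agonist NPW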
Target sequence (P48145 whole entry, looked up): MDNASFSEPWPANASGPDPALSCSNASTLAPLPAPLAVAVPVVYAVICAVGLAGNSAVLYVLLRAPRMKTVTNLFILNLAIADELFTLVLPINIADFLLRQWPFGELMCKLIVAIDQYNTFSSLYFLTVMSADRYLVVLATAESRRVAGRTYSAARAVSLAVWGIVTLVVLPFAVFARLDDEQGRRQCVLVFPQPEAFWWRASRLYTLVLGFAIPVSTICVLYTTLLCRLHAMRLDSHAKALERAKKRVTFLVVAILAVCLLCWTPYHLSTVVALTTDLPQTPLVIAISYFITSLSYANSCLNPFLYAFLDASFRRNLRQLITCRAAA
CHO parental Ca – counter-screen: ATP calcium response change in parental CHO cells | parental CHO-K1, ATP-induced calcium, Fluo-8 fluorescence | inhibition, % at 5.6 µM | 0.63% of 330,000 active | AID 463079;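 active = inhibition above that plate's mean sample inhibition plus 3 SD, cut at about 26% in these data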
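Material – parental CHO cells · Reagent – ATP stimulus · Compound – single nominal dose of 5.6 µM per compound · Detection – Fluo-8 fluorescence · Read-out basis – percent inhibition of calcium signal · Controls – ATP-challenged DMSO wells low, unchallenged DMSO wells high · Repeats – no replicates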
OX1R antag-2 – antagonists of human orexin 1 receptor | CHO/OX1R cells, Fluo-8 calcium fluorescence, orexin A | inhibition, % at 5 µM | 0.43% of 330,000 active | AID 434989;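 active = inhibition above its plate's threshold, mean inhibition of all tested compounds on the plate plus 3 SD, cut at about 37% in these data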
GalR3 antagonist – blocks the human galanin receptor 3 | inhibition, % at 3 µM | O60755 | HEK293 GalR3-CNG cAMP membrane potential fluorescence; galR3 body fused to GalR1 C-terminus | 0.44% of 360,000 active;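 active = inhibition above the screen-wide average plus 3 SD, cut at about 13% in these data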;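 also: forskolin and galanin both at EC90 stimulate the cells; cAMP rise reported by CNG channel membrane potential dye signal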
GPR7 antag cf – human GPR7 antagonism, confirmation assay; shares compounds with GPR7 antagonist; inhibition, % at 4.4 µM; 52% of 2,400 active; AID 1952; GPR7-expressing cells, calcium fluorescence antagonist mode; in the data active = inhibition above about 24%;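 also: stimulated with the GPR7 agonist NPW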
MCHR1 antag – counter-screen for GPR7 antagonists: antagonists of human MCHR1. shares compounds with GPR7 antagonist. MCHR1-expressing cells, fluorescence antagonist assay. inhibition, % at 4.4 µM. 62% of 2,400 active; in the data active = inhibition above about 22%
Large screens that a line does not name were inactive (follow-up assays come after a bar, where shown).

CC[C@@H]1Cc2[nH][nH]c(=O)c2[C@@H](c2ccc(Cl)cc2)O1	none (no result: OX1R antag-1, GPR7 antagonist, CHO parental Ca, OX1R antag-2)
C[C@H]1CN([C@@H](C)CO)C(=O)CCCn2nncc2CO[C@H]1CN(C)C(=O)C1CC1	none (no result: OX1R antag-1, GPR7 antagonist, CHO parental Ca, OX1R antag-2)
COC(=O)C1=C(C)N(C)C(=NCc2ccc(OC)cc2)NC1c1ccc(Cl)cc1 (configuration not stated)	none (no result: OX1R antag-1, GPR7 antagonist, CHO parental Ca, OX1R antag-2)
CC(=O)c1c(C)n(CC(=O)NCc2ccco2)c2ccccc12	none
Cc1ccc(S(=O)(=O)n2nc(-n3c(C)ccc3C)c3c(F)cccc32)c2ccccc12	none
CCOP(=O)(OCC)C(NC(=O)NS(=O)(=O)c1ccc(C)cc1)c1ccccc1 (configuration not stated)	none
C=CCn1cc(CN2CCC(C(=O)Nc3cccc(-c4cccc(Cl)c4)c3)CC2)c(C)n1	GPR7 antagonist 40.7 | GPR7 antag cf 40.7 | MCHR1 antag 58.2
O=c1[nH]c2ccccc2c(O)c1Cc1ccccc1	GPR7 antagonist 22.1 | GPR7 antag cf inactive | MCHR1 antag inactive
Cc1cc(NC(=O)C2CC(=O)N(c3ccc(F)cc3)C2)no1 (configuration not stated)	none
Fc1ccc(Cn2nnnc2C(c2ccc(Cl)cc2)N2CCSCC2)cc1 (configuration not stated)	GPR7 antagonist 34 | GPR7 antag cf 40 | MCHR1 antag 27
CCOCCCNCc1cc(Br)ccc1OCc1ccccc1	GPR7 antagonist 38.2 | GPR7 antag cf 35.5 | MCHR1 antag 42.5
COc1ccc(CN2C[C@H](COCc3ccccc3)Oc3cccc(N4CCCC4)c3S2(=O)=O)cc1	none (no result: OX1R antag-1, GPR7 antagonist, CHO parental Ca, OX1R antag-2)
COc1ccccc1-n1c(-c2ccccc2)c[nH]c1=S	none (no result: OX1R antag-1, CHO parental Ca, OX1R antag-2)
CNC(=O)c1ccsc1NC(=O)c1ccccc1	OX1R antag-1 43.3 (no result: GPR7 antagonist)
CC(C)NC(=O)c1cc(-c2ccc3c(c2)OCO3)on1	GPR7 antagonist 44 | GPR7 antag cf inactive | MCHR1 antag inactive
O=C(O)c1ccc(N2C(=O)/C(=C/C=C/c3ccccc3)SC2=S)cc1	none
COC(=O)C1=C(C)NC(C)=C(C(=O)OC)C1c1ccc2ccccc2n1	none
CCOc1cc2c(cc1/C=C(/C#N)c1ccc(C(=O)O)cc1)OCO2	none
COCc1ccc(CN2CCC(C(=O)Nc3cccc(-c4cccc(Cl)c4)c3)CC2)o1	GPR7 antagonist 27.4, CHO parental Ca 61.0, OX1R antag-2 73.9 | GPR7 antag cf 40.6 | MCHR1 antag 81.9
COc1ccc(OC)c2sc(N(CCN(C)C)C(=O)/C=C/c3cccs3)nc12	GPR7 antagonist 31.3 | GPR7 antag cf inactive | MCHR1 antag inactive
COC(=O)[C@]12C[C@H](CC(=O)NCc3cccc(C(F)(F)F)c3)C(=O)N(CCC3=CCCCC3)C1=C[C@H](C(C)(C)C)O[C@@H]2C	none (no result: OX1R antag-1, GPR7 antagonist, CHO parental Ca, OX1R antag-2)
COc1ccc(-c2cc(-c3ccccc3O)[nH]n2)cc1OC	none
CC(=O)c1cccc(S(=O)(=O)Nc2cccnc2)c1	none
CCCCNc1cc(Cl)nc(N)n1	none
COc1ccc(-c2nnc(SC(C)C(=O)NCc3ccc4c(c3)OCO4)n2Cc2ccco2)cc1 (configuration not stated)	GPR7 antagonist 48.0 | GPR7 antag cf 38.8 | MCHR1 antag 23.5
CCc1cccc2c(C(=O)C(NCCCOC)c3ccccc3)c[nH]c12 (configuration not stated)	GPR7 antagonist 35 | GPR7 antag cf 43 | MCHR1 antag 30
COc1ccccc1-n1c(SCC(=O)NC2CCCCC2)nc2c(c1=O)SCC2	GPR7 antagonist 29.1 | GPR7 antag cf inactive | MCHR1 antag inactive
COc1ccc(NC(=O)c2cc3c(CO)cnc(C)c3oc2=Nc2cc(OC)cc(OC)c2)cc1	GPR7 antagonist 37 | GPR7 antag cf inactive | MCHR1 antag inactive
Cn1c(=O)c2c(nc(CN3CCc4ccccc4C3)n2Cc2cccc(Cl)c2)n(C)c1=O	GPR7 antagonist 24 (no result: GalR3 antagonist) | GPR7 antag cf inactive | MCHR1 antag inactive
O=C(Nc1ccc(Cl)cc1)Nc1nc(-c2ccccc2O)cs1	GPR7 antagonist 31, CHO parental Ca 74, OX1R antag-2 41 | GPR7 antag cf 67 | MCHR1 antag 62
COc1ccc(-n2nc3ccccc3n2)cc1	none
CCOC(=O)c1nnn(-c2nonc2N)c1-c1ccccc1	none
Cc1ccc(CNc2nc(C)cs2)cc1	none
CCOc1ccc(CCNC(=O)CCc2nnc3ccc(N4CCOCC4)nn23)cc1OCC	GPR7 antagonist 30.0 | GPR7 antag cf inactive | MCHR1 antag inactive
CC1CC(C)CN(C(=O)Cn2c(=O)n(CCCC(=O)NCc3ccco3)c(=O)c3sccc32)C1 (configuration not stated)	none
CN(C)CCNc1nc2sc3c(c2c(=O)n1CCc1ccccc1)CCCCC3	GPR7 antagonist 26.4 | GPR7 antag cf 42.8 | MCHR1 antag 57.1
CCOC(=O)N1CCN(S(=O)(=O)c2ccc(C(=O)N(CCCN(C)C)c3nc4ccc(CC)cc4s3)cc2)CC1	GPR7 antagonist 28.2 | GPR7 antag cf 39.4 | MCHR1 antag inactive
Cc1ccccc1CC1(CO)CCCN(C(=O)c2cccc(Cl)c2)C1 (configuration not stated)	none
O=C(O)CSc1nc2ccccc2[nH]1	GPR7 antagonist 26.6 | GPR7 antag cf inactive | MCHR1 antag inactive
CCN(CC)CC(O)Cn1c(C)c(-c2ccccc2)c2cc([N+](=O)[O-])ccc21 (configuration not stated)	GPR7 antagonist 40.8 | GPR7 antag cf 45.3 | MCHR1 antag 47.6
CCOc1ccc(-c2nnc3n2N=C(c2ccc(OC)cc2)CS3)cc1	none
COc1ccc(C2C3=C(CC(c4ccco4)CC3=O)Nc3ccccc3N2C(C)=O)cc1 (configuration not stated)	none
C[C@@H]1NC(=O)[C@H](CC(N)=O)NC(=O)c2cc([N+](=O)[O-])cc(I)c2OCC[C@@H](C(=O)NC(CC(=O)O)C(N)=O)NC1=O (some centres not stated)	none
COC(=O)C(NC(=O)CCC(=O)N[C@@H](C(=O)OC)c1ccccc1)c1ccccc1 (some centres not stated)	none
CSCc1c(C(=O)OCC(=O)c2ccc[nH]2)oc2ccccc12	none (no result: OX1R antag-1, GPR7 antagonist, CHO parental Ca, OX1R antag-2)
COc1cccc(NC(=O)C(OC(=O)c2cnc(C)cn2)c2ccccc2)c1 (configuration not stated)	none (no result: GPR7 antagonist)
COC(=O)C[C@H]1N(S(=O)(=O)c2ccc(C)cc2)C(C(C)C)CC1(C(=O)OC)C(=O)OC (some centres not stated)	none (no result: OX1R antag-1, GPR7 antagonist, CHO parental Ca, OX1R antag-2)
O=C(CSc1nnc(-c2cccc(Br)c2)o1)N1CCNC1=O	none (no result: GPR7 antagonist)
O=C(Cn1cccc1C(=O)c1ccccc1)NCCCc1ccccc1	none
OC(COCc1ccc(Cl)cc1)CN1CCN(CC(O)COCc2ccc(Cl)cc2)CC1 (configuration not stated)	GPR7 antagonist 26 | GPR7 antag cf 68 | MCHR1 antag 73
CCn1c(N2CCN(C(=S)Nc3ccc(OC)cc3)CC2)nc2ccccc21	none
Cc1c(/C=C/C(=O)c2ccc(O)cc2)cnn1C	none

Compound activity deposited in PubChem BioAssay by The Scripps Research Institute Molecular Screening Center.
